RBBP9 inh: human RBBP9 hydrolase inhibition; O75884; recombinant RBBP9, FP-Rh probe fluorescence polarization; inhibition, % at 7.94 µM; 220,000 tested, 0.2% active;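 active = inhibition above the campaign mean of all tested compounds plus 3 SD, cut at about 14% in these data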;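 also: plate controls were DMSO wells with RBBP9 for no effect and wells lacking RBBP9 protein for full effect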
Target sequence (O75884 whole entry, looked up): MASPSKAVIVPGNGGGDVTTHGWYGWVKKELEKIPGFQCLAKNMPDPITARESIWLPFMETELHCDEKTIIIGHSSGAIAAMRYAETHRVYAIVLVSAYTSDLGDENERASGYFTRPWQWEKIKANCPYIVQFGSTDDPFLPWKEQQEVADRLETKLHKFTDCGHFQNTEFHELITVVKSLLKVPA
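Measured by – fluorescence polarization · Test system – RBBP9 protein · Input – 2.5 µM RBBP9 dispensing solution, before mixing · Measure – percent inhibition from mP, scaled between DMSO and no-protein wells · Benchmarks – DMSO-treated enzyme wells and wells lacking RBBP9 · Times – preincubation 30 min plus labeling 45 min at 25 °C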
PAFAH1B2 FP inh: inhibitors of human PAFAH1B2. P68402. recombinant PAFAH1B2, FP-rhodamine activity probe, fluorescence polarization. inhibition, % at 3.39 µM. 340,000 tested, 1.2% active. AID 492953;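 active = inhibition above the mean of all tested compounds plus 3 SD, cut at about 24% in these data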;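 also: 0% = enzyme with DMSO and 100% = wells lacking PAFAH1B2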
Target sequence (P68402 whole entry, looked up): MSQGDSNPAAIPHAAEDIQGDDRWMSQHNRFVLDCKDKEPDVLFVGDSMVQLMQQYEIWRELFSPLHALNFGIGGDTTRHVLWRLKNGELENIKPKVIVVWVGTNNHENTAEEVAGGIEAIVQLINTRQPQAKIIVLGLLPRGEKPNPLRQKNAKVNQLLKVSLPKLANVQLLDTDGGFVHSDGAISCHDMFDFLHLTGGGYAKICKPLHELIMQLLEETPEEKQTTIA
pPAFAH inh: pPAFAH (human) enzyme inhibition | Q13093 | 330,000 tested, 1.5% active | inhibition, % at 3.39 µM | AID 463082 | recombinant pPAFAH, FP-rhodamine probe fluorescence polarization;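 active = inhibition above the mean inhibition across the screen plus 3 SD, cut at about 25% in these data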;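 also: inhibitors block binding of the rhodamine activity-based probe so polarization drops; 0% = enzyme with DMSO and 100% = wells lacking pPAFAH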
PAFAH2 inh: PAFAH2 (human) inhibition; 340,000 tested, 0.99% active; recombinant PAFAH2, FP-rhodamine activity probe, fluorescence polarization; Q99487; inhibition, % at 3.39 µM; AID 492956;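 active = inhibition above the mean over all tested compounds plus 3 SD, cut at about 30% in these data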;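 also: inhibitors block probe labeling of enzyme so polarization drops; 0% = enzyme with DMSO and 100% = wells lacking PAFAH2 protein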
PAFAH1B3 inh: inhibitors of human PAFAH1B3 | Q15102 | recombinant PAFAH1B3, FP-rhodamine probe, fluorescence polarization | inhibition, % at 3.39 µM | 340,000 tested, 0.28% active;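 active = inhibition above the screen-wide average of all tested compounds plus 3 SD, cut at about 25% in these data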;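 also: 0% = enzyme with DMSO only and 100% = wells lacking PAFAH1B3 protein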
Target sequence (Q15102 whole entry, looked up): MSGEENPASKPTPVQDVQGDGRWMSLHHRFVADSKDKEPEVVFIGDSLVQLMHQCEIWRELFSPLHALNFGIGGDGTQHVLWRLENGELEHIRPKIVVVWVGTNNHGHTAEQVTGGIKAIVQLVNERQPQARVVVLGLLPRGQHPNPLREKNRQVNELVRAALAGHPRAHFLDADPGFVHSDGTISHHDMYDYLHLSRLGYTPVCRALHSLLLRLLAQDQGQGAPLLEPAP
PAFAH2 confirm: confirmation of human PAFAH2 inhibitors; 2,300 tested, 65% active; inhibition, % at 3.39 µM; recombinant PAFAH2, FP-rhodamine activity probe, fluorescence polarization; shares compounds with PAFAH2 inh;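 active = mean inhibition over three repeats above a set limit taken from the earlier primary screen, cut at about 30% in these data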;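 also: inhibitor blocks binding of rhodamine activity probe so polarization falls; 0% = enzyme with DMSO and 100% = wells lacking PAFAH2 protein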
The depositor's hits bear a star. This is a sample that favours compounds with a hit; in the whole collection about 2.7% have one here.

Results for COc1ccc(CNC(=O)c2ccc(Br)o2)cc1 ?
RBBP9 inh: -12; PAFAH1B2 FP inh: 3; pPAFAH inh: -3; PAFAH2 inh: -5; PAFAH1B3 inh: 4

How did CC1=C(C(=O)Nc2ccccc2)C2(CCCCC2)C(C#N)=C(S)N1 do in these assays?
RBBP9 inh: -5; PAFAH1B2 FP inh: 1; pPAFAH inh: 9; PAFAH2 inh: 0; PAFAH1B3 inh: -7

Results for Cc1ccc(C(=O)NNC(=O)c2ccc(Br)s2)cc1S(=O)(=O)N1CCOCC1 ?
PAFAH1B2 FP inh: 1; pPAFAH inh: 5; PAFAH2 inh: 39*; PAFAH1B3 inh: 4; PAFAH2 confirm: -4

How did CCC(CC)C(=O)OCC(=O)NC12CC3CC(CC(C3)C1)C2 do in these assays?
RBBP9 inh: -2; PAFAH1B2 FP inh: 10; pPAFAH inh: 4; PAFAH2 inh: 64*; PAFAH1B3 inh: 9; PAFAH2 confirm: 43*

Results for COc1cc(OC)c(N(C)S(=O)(=O)c2cccc(C(=O)OCC(=O)N(C)C3CCCCC3)c2)cc1Cl ?
PAFAH1B2 FP inh: 0; PAFAH2 inh: 40*; PAFAH1B3 inh: -7; PAFAH2 confirm: 27

Results for Cc1ccccc1OCC(=O)NNC(=S)NC(=O)c1ccco1 ?
RBBP9 inh: 4; PAFAH1B2 FP inh: -4; pPAFAH inh: 1; PAFAH2 inh: 1; PAFAH1B3 inh: -4

How did Cc1ccccc1CNC(=O)CCC(=O)N1CCOc2ccccc21 do in these assays?
PAFAH1B2 FP inh: 3; pPAFAH inh: 0; PAFAH2 inh: 8; PAFAH1B3 inh: 3

Results for COc1cc(SC)ccc1C(=O)OCC(=O)NC1CCCC1 ?
RBBP9 inh: -5; PAFAH1B2 FP inh: 11; pPAFAH inh: 21; PAFAH2 inh: 68*; PAFAH1B3 inh: 7; PAFAH2 confirm: 57*

Results for CC(C(=O)N1CCc2ccccc21)n1cnc2c1c(=O)n(C)c(=O)n2C (stereo not given) ?
PAFAH1B2 FP inh: -2; pPAFAH inh: -3; PAFAH2 inh: 1; PAFAH1B3 inh: 6

How did COc1ccc(N2C(=O)C3[C@@H](C2=O)C2(Cl)C(Cl)=C(Cl)C3(Cl)C2(OC)OC)cc1 (stereo not given in full) do in these assays?
RBBP9 inh: -5; PAFAH1B2 FP inh: 4; pPAFAH inh: 4; PAFAH2 inh: 33*; PAFAH1B3 inh: -1; PAFAH2 confirm: 31*

Results for COc1cc(/C=C/C(=O)OCC(=O)N2CCCc3ccccc32)ccc1OCC#N ?
PAFAH1B2 FP inh: -3; pPAFAH inh: 2; PAFAH2 inh: 40*; PAFAH1B3 inh: 0; PAFAH2 confirm: 19

Results for CC(C)(C)c1ccc(/C=C2\Oc3cc(O)ccc3C2=O)cc1 ?
PAFAH1B2 FP inh: 11; pPAFAH inh: 16; PAFAH2 inh: 47*; PAFAH1B3 inh: 5; PAFAH2 confirm: 36*

How did Cn1c(=O)nc2n(Cc3ccccc3)c3cccc(Cl)c3cc-2c1=O do in these assays?
RBBP9 inh: -11; PAFAH1B2 FP inh: -3; pPAFAH inh: 6; PAFAH2 inh: -1; PAFAH1B3 inh: 4

Results for O=C(O)/C=C1\NC(=O)c2ccccc21 ?
RBBP9 inh: 1; PAFAH1B2 FP inh: 3; pPAFAH inh: 3; PAFAH2 inh: 1; PAFAH1B3 inh: 6

Results for O=C(c1cc(-c2ccc(Cl)cc2Cl)on1)N1CCCC1 ?
PAFAH1B2 FP inh: 3; pPAFAH inh: 9; PAFAH2 inh: 31*; PAFAH1B3 inh: 7; PAFAH2 confirm: 26

What do the screens show for `CC(=O)c1c2c3c(cccc3n(C)c1=O)C(=O)c1ccccc1-2`?
pPAFAH inh: 11

Results for CNC(=O)c1c(NC(=O)C2=COCCO2)sc2c1CCCC2 ?
PAFAH1B2 FP inh: 0; pPAFAH inh: -1; PAFAH2 inh: 3; PAFAH1B3 inh: 1

Results for Cc1ccc(-c2ccc(/C=C3\C(=O)ON=C3c3ccccc3)o2)c([N+](=O)[O-])c1 ?
RBBP9 inh: -2; PAFAH1B2 FP inh: 12; pPAFAH inh: 19; PAFAH2 inh: 32*; PAFAH1B3 inh: 5; PAFAH2 confirm: 25

What do the screens show for `O=C(Cc1c(Sc2ccccc2)c2ccccc2n1Cc1ccccc1)NCCO`?
RBBP9 inh: -3; PAFAH1B2 FP inh: 3; pPAFAH inh: 7; PAFAH2 inh: 7; PAFAH1B3 inh: 8

What do the screens show for `CCc1cccc(NC(=O)COC(=O)/C=C/c2cccs2)c1`?
PAFAH1B2 FP inh: 3; pPAFAH inh: 17; PAFAH2 inh: 73*; PAFAH1B3 inh: 1; PAFAH2 confirm: 78*

Results for CCOc1ccccc1N1CCN(C(=O)c2csc(C)c2CC)CC1 ?
RBBP9 inh: -1; PAFAH1B2 FP inh: -1; pPAFAH inh: 5; PAFAH2 inh: 0; PAFAH1B3 inh: 0

How did O=C(COC(=O)CC1CCCC1)Nc1cccc(F)c1 do in these assays?
PAFAH1B2 FP inh: -4; pPAFAH inh: 21; PAFAH2 inh: 81*; PAFAH1B3 inh: -1; PAFAH2 confirm: 81*

How did COC/C=C/C1=CC2=CC(=O)C(C)(OC(=O)c3cnc4ccccc4n3)C(=O)C2=CN1CCCCO (stereo not given) do in these assays?
PAFAH1B2 FP inh: -5; pPAFAH inh: 7; PAFAH2 inh: 8; PAFAH1B3 inh: 2

Results for COc1ccc(NC(=O)N(C)C[C@H]2Oc3ccc(NS(=O)(=O)c4ccc(F)cc4)cc3C(=O)N([C@H](C)CO)C[C@@H]2C)cc1 ?
PAFAH1B2 FP inh: 1; pPAFAH inh: 17; PAFAH2 inh: 2; PAFAH1B3 inh: -10

Results for Cc1cccc(NC(=O)C(=O)C2C(=O)Nc3ccccc32)c1 (stereo not given) ?
RBBP9 inh: -9; PAFAH1B2 FP inh: 7; pPAFAH inh: -2; PAFAH2 inh: 36*; PAFAH1B3 inh: 1; PAFAH2 confirm: 29

Results for COc1cccc(/C=C/C(=O)OCC(=O)NCCC2=CCCCC2)c1 ?
RBBP9 inh: -6; PAFAH1B2 FP inh: 3; pPAFAH inh: 10; PAFAH2 inh: 46*; PAFAH1B3 inh: 10; PAFAH2 confirm: 31*

How did COc1ccc(Nc2nc(N3CCOCC3)nc(N3CCOCC3)n2)cc1Cl do in these assays?
PAFAH1B2 FP inh: 2; pPAFAH inh: 7; PAFAH2 inh: 5; PAFAH1B3 inh: 10

What do the screens show for `Cc1cc(=O)n2[nH]c(SCc3ccccc3Cl)nc2n1`?
PAFAH1B2 FP inh: 4; pPAFAH inh: 21; PAFAH2 inh: 40*; PAFAH1B3 inh: 6; PAFAH2 confirm: 28

What do the screens show for `Cc1cc(C)c(C#N)c(SCC(=O)Nc2cc(C)on2)n1`?
PAFAH1B2 FP inh: 3; pPAFAH inh: 3; PAFAH2 inh: -10; PAFAH1B3 inh: 6

What do the screens show for `Cc1ccc(C(=O)O/N=C/C2=C(Cl)c3ccccc3CC2)cc1`?
RBBP9 inh: -7; PAFAH1B2 FP inh: 4; pPAFAH inh: 1; PAFAH2 inh: 38*; PAFAH1B3 inh: 3; PAFAH2 confirm: 70*
